Assay results as given in ChEMBL document CHEMBL4376862, “Synthesis and evaluation of novel chlorophyll a derivatives as potent photosensitizers for photodynamic therapy” (Eur J Med Chem, 2020).

Test system: not listed separately
Test: Therapeutic index, ratio of TC50 for human A549 cells under dark to IC50 for human A549 cells irradiated with 1 J/cm2 of 650 nanometer laser light
Type: toxicity, cell-based
Conditions: read-out: TI; call rule not given here
Summary of the method: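 A549 cells (F-12K, 10% FBS, 37 °C, 5% CO2) seeded 24 h, then exposed to 0–10 photosensitizer for 24 h. Dark arm: MTT 48 h later. Light arm: 650 nm laser, 1 J/cm2 (25 mW/cm2, 40 s), then MTT. A570 viability relative to control, triplicate. Ratio = dark TC50 / irradiated IC50.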

Row | SMILES | selectivity ratio
1 | CCCOCCOC(C)c1c(C)c2cc3nc(c4c5[nH]c(cc6nc(cc1[nH]2)C(C)=C6CC)c(C)c5C(=O)C4)[C@@H](CCC(=O)NCC(=O)CCC(=O)O)[C@@H]3C (stereo not given in full) | 3.42
2 | CCCOC(C)c1c(C)c2cc3nc(c4c5[nH]c(cc6nc(cc1[nH]2)C(C)=C6CC)c(C)c5C(=O)C4)[C@@H](CCC(=O)NCC(=O)CCC(=O)O)[C@@H]3C (stereo not given in full) | 5.32

Test system: not listed separately
Test: Octanol/water partition coefficient, logP of compound by shake flask method
Type: physicochemical
Conditions: not given
Summary of the method: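 Shake-flask method: equilibrium concentrations in octanol and water measured by UV-vis absorbance; log P taken as log of octanol/water concentration ratio (mg/L).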

Row | logP | SMILES
3 | 2.22 | CCCOCCOC(C)c1c(C)c2cc3nc(c4c5[nH]c(cc6nc(cc1[nH]2)C(C)=C6CC)c(C)c5C(=O)C4)[C@@H](CCC(=O)NCC(=O)CCC(=O)O)[C@@H]3C (stereo not given in full)
4 | 2.34 | CCCOC(C)c1c(C)c2cc3nc(c4c5[nH]c(cc6nc(cc1[nH]2)C(C)=C6CC)c(C)c5C(=O)C4)[C@@H](CCC(=O)NCC(=O)CCC(=O)O)[C@@H]3C (stereo not given in full)

Test system: not listed separately
Test: Absorption property of compound in DMSO assessed as strong absorption wavelength at 1 x 10^-3 M by UV-spectra analysis
Type: physicochemical
Conditions: 1000 µM
Summary of the method: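 Stocks 1 mM in DMSO; spectra run over […] range (units as printed), 300–800 nm in 1 nm steps, room temperature, quartz cuvettes, UV-vis spectrophotometer.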

Row | Activity [nm] | SMILES
5 | 660 to 670 | CCCOCCOC(C)c1c(C)c2cc3nc(c4c5[nH]c(cc6nc(cc1[nH]2)C(C)=C6CC)c(C)c5C(=O)C4)[C@@H](CCC(=O)NCC(=O)CCC(=O)O)[C@@H]3C (stereo not given in full)
6 | 660 to 670 | CCCOC(C)c1c(C)c2cc3nc(c4c5[nH]c(cc6nc(cc1[nH]2)C(C)=C6CC)c(C)c5C(=O)C4)[C@@H](CCC(=O)NCC(=O)CCC(=O)O)[C@@H]3C (stereo not given in full)

Test system: not listed separately
Test: Emission property of a compound in DMSO assessed as red shift at 5 uM on excitation with light at 410 to 415 nm by 3D fluorescence spectra analysis
Type: physicochemical
Conditions: not given
Summary of the method: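 Stock 1 mM in DMSO, measured at […] (so in the source); excitation scanned 350–640 nm, emission 600–750 nm, 1 nm steps, room temperature, quartz cuvettes; 3D fluorescence matrix spectra recorded.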

Row | Activity [nm] | SMILES
7 | 661 to 669 | CCCOCCOC(C)c1c(C)c2cc3nc(c4c5[nH]c(cc6nc(cc1[nH]2)C(C)=C6CC)c(C)c5C(=O)C4)[C@@H](CCC(=O)NCC(=O)CCC(=O)O)[C@@H]3C (stereo not given in full)
8 | 661 to 669 | CCCOC(C)c1c(C)c2cc3nc(c4c5[nH]c(cc6nc(cc1[nH]2)C(C)=C6CC)c(C)c5C(=O)C4)[C@@H](CCC(=O)NCC(=O)CCC(=O)O)[C@@H]3C (stereo not given in full)

Test system: not listed separately
Test: Induction of ROS generation in DMF solution assessed as slope of the photodegradation rate of DPBF at 2 uM followed by irradiation measured every 10 secs by spectrophotometric analysis
Type: functional
Conditions: not given

Row | SMILES | K [s⁻¹]
9 | CCCOCCOC(C)c1c(C)c2cc3nc(c4c5[nH]c(cc6nc(cc1[nH]2)C(C)=C6CC)c(C)c5C(=O)C4)[C@@H](CCC(=O)NCC(=O)CCC(=O)O)[C@@H]3C (stereo not given in full) | 0.0329
10 | CCCOC(C)c1c(C)c2cc3nc(c4c5[nH]c(cc6nc(cc1[nH]2)C(C)=C6CC)c(C)c5C(=O)C4)[C@@H](CCC(=O)NCC(=O)CCC(=O)O)[C@@H]3C (stereo not given in full) | 0.018

Test system: not listed separately
Test: Drug uptake in human A549 cells incubated upto 24 hrs by fluorescence spectrophotometer analysis
Type: ADME, cell-based
Conditions: a549, 24 h
Summary of the method: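 A549 cells (F-12K, 10% FBS, 37 °C, 5% CO2) grown in 24 wells and exposed to photosensitizer for 0.5, 1, 2, 4, 8, 12 or 24 h; cells harvested by digestion, fluorescence read on a spectrophotometer.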

Row | Drug uptake | SMILES
11 | Active | CCCOCCOC(C)c1c(C)c2cc3nc(c4c5[nH]c(cc6nc(cc1[nH]2)C(C)=C6CC)c(C)c5C(=O)C4)[C@@H](CCC(=O)NCC(=O)CCC(=O)O)[C@@H]3C (stereo not given in full)
12 | Active | CCCOC(C)c1c(C)c2cc3nc(c4c5[nH]c(cc6nc(cc1[nH]2)C(C)=C6CC)c(C)c5C(=O)C4)[C@@H](CCC(=O)NCC(=O)CCC(=O)O)[C@@H]3C (stereo not given in full)

Test system: not listed separately
Test: Dark toxicity in human A549 cells assessed as reduction in cell viability incubated under dark for 24 hrs measured after 48 hrs by MTT assay
Type: cell-based
Conditions: read-out: TC50
Summary of the method: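 A549 cells seeded at 5×10^4 cells/100 µL per well for 24 h, treated in the dark with […] (so in the source) for 24 h; MTT added 4 h, absorbance 570 nm, 48 h later; viability as OD treated/OD control; triplicate, mean ± SD.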

Row | SMILES | CC50 at 24 h [nM]
13 | CCCOCCOC(C)c1c(C)c2cc3nc(c4c5[nH]c(cc6nc(cc1[nH]2)C(C)=C6CC)c(C)c5C(=O)C4)[C@@H](CCC(=O)NCC(=O)CCC(=O)O)[C@@H]3C (stereo not given in full) | 4000
14 | CCCOC(C)c1c(C)c2cc3nc(c4c5[nH]c(cc6nc(cc1[nH]2)C(C)=C6CC)c(C)c5C(=O)C4)[C@@H](CCC(=O)NCC(=O)CCC(=O)O)[C@@H]3C (stereo not given in full) | 2660

Test system: A549
Test: Phototoxicity against human A549 cells assessed as reduction in cell proliferation irradiated with 1 J/cm2 of 650 nanometer laser light preincubated for 24 hrs measured after 48 hrs by MTT assay
Type: functional, cell-based
Conditions: A549, light or radiation study
Summary of the method: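 A549 cells seeded 5×10^4 cells/100 µL per well, given […] for 24 h, then 650 nm semiconductor laser at 1 J/cm2 (25 mW/cm2, 40 s); MTT 4 h, absorbance 570 nm; viability vs control; triplicate, mean ± SD.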

Row | SMILES | IC50 [nM]
15 | CCCOCCOC(C)c1c(C)c2cc3nc(c4c5[nH]c(cc6nc(cc1[nH]2)C(C)=C6CC)c(C)c5C(=O)C4)[C@@H](CCC(=O)NCC(=O)CCC(=O)O)[C@@H]3C (stereo not given in full) | 1170
16 | CCCOC(C)c1c(C)c2cc3nc(c4c5[nH]c(cc6nc(cc1[nH]2)C(C)=C6CC)c(C)c5C(=O)C4)[C@@H](CCC(=O)NCC(=O)CCC(=O)O)[C@@H]3C (stereo not given in full) | 500

Test system: A549
Test: Photodynamic antitumor activity against human A549 cells xenografted in BALB/c nude mouse assessed as decrease in tumor weight at 0.3 mg/kg, iv followed by laser light irradiation at 120 J/cm2 measured after 14 days
Type: functional
Conditions: not given
Summary of the method: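 Male BALB/c nude mice (5–6 weeks, 14–16 g) given 2×10^6 A549 cells s.c. in 0.2 mL PBS; at 6–7 mm tumors randomized into ten groups; drug via tail vein, 650 nm diode laser 120 J/cm2 at 180 mW/cm2 24 h later; caliper volume a×b²/2, followed 14 days.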

Row | SMILES | Activity [g]
17 | CCCOCCOC(C)c1c(C)c2cc3nc(c4c5[nH]c(cc6nc(cc1[nH]2)C(C)=C6CC)c(C)c5C(=O)C4)[C@@H](CCC(=O)NCC(=O)CCC(=O)O)[C@@H]3C (stereo not given in full) | 0.1154
18 | CCCOC(C)c1c(C)c2cc3nc(c4c5[nH]c(cc6nc(cc1[nH]2)C(C)=C6CC)c(C)c5C(=O)C4)[C@@H](CCC(=O)NCC(=O)CCC(=O)O)[C@@H]3C (stereo not given in full) | 0.0495

Test system: not listed separately
Test: Induction of ROS generation in DMF solution assessed as ROS quantum yield at 2 uM followed by irradiation measured every 10 secs by spectrophotometric analysis
Type: functional
Conditions: not given

Row | SMILES | Ratio
19 | CCCOCCOC(C)c1c(C)c2cc3nc(c4c5[nH]c(cc6nc(cc1[nH]2)C(C)=C6CC)c(C)c5C(=O)C4)[C@@H](CCC(=O)NCC(=O)CCC(=O)O)[C@@H]3C (stereo not given in full) | 1.65
20 | CCCOC(C)c1c(C)c2cc3nc(c4c5[nH]c(cc6nc(cc1[nH]2)C(C)=C6CC)c(C)c5C(=O)C4)[C@@H](CCC(=O)NCC(=O)CCC(=O)O)[C@@H]3C (stereo not given in full) | 0.9
